Assay results published in ChEMBL document CHEMBL4840303, “Design, synthesis, biological evaluation and pharmacophore model analysis of novel tetrahydropyrrolo[3,4-c]pyrazol derivatives as potential TRKs inhibitors” (Eur J Med Chem, 2021).

Legend:
KM12 [1] = test: Cell cycle arrest in human KM12 cells assessed as accumulation of cells at G2 phase at 125 nM measured after 48 hrs by AnnexinV-FITC/PI staining based flowcytometry method relative to control; assay type: functional
[2] = target: Cyclin-dependent kinase 2 (Homo sapiens) (UniProt P24941); test: Inhibition of recombinant His-tagged human full length CDK2 expressed in baculovirus expression system at 1 uM measured by select screen assay relative to control
Outline: (§1)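 Single-concentration profiling at 1.0 µM in a 28-kinase SelectScreen panel; percent inhibition reported.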

[3] = AUC (last) in Sprague dawley rat at 3 mg/kg, po; assay type: ADME, organism-based; parameters: time 0 - last, route oral, dose 3 mg/kg; conditions: in vivo
Outline: (§2)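 Blood was collected into heparin tubes at specified time points and centrifuged at once (4 °C, 4000 rpm, 20 min). Plasma levels were quantified by LC-MS/MS. Parameters came from noncompartmental analysis.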

KM12 [4] = test: Cell cycle arrest in human KM12 cells assessed as accumulation of cells at G2 phase at 250 nM measured after 48 hrs by AnnexinV-FITC/PI staining based flowcytometry method relative to control; assay type: functional
[5] = target: Serine/threonine-protein kinase TBK1 (Homo sapiens) (UniProt Q9UHD2); test: Inhibition of recombinant GST-tagged full length human TBK1 expressed in baculovirus expression system at 1 uM measured by select screen assay relative to control; outline: as §1
[6] = AUC (last) in Sprague dawley rat at 1 mg/kg, iv; assay type: ADME, organism-based; parameters: time 0 - last, route intravenous, dose 1 mg/kg; conditions: in vivo; outline: as §2
[7] = target: AMP-activated protein kinase, AMPK (Homo sapiens) (UniProt P54646+O43741+P54619+Q9UGJ0+Q9Y478+Q13131+Q9UGI9); test: Inhibition of recombinant GST-tagged His-tagged full length human AMPK expressed in baculovirus expression system at 1 uM measured by select screen assay; outline: as §1
KM12 [8] = test: Induction of apoptosis in human KM12 cells assessed as late apoptotic cells at 250 nM measured after 48 hrs by AnnexinV-FITC/PI staining based flowcytometry assay relative to control; assay type: functional
Outline: (§3)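 They were detached with trypsin, washed twice in PBS, and 10^5 cells were suspended in Annexin V binding buffer. Cells were stained with FITC-Annexin V and PI for 10 min at room temperature in the dark, diluted with PBS and analysed by flow cytometry.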

CYP3A4 = CYP3A4 (Homo sapiens, UniProt P08684); test: Inhibition of CYP3A4 in human liver microsomes at 10 uM preincubated for 10 mins followed by addition of NADPH and measured after 15 mins by LC-MS/MS analysis; assay type: ADME
CYP3A4, sequence (P08684 whole entry): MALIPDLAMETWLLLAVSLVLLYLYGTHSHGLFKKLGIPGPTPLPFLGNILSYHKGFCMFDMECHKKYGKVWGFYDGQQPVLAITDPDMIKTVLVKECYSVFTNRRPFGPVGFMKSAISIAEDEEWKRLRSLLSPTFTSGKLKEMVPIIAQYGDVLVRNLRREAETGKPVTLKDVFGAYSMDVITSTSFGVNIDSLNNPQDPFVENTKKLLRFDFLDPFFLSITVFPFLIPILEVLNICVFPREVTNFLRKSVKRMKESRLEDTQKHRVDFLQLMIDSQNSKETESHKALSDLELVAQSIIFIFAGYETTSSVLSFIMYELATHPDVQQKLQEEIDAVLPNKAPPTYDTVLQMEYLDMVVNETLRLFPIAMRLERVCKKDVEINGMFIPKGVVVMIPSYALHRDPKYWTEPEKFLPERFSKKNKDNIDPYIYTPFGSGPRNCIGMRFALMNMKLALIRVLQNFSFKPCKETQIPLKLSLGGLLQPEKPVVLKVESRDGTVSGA
Outline: (§4)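 Pooled human liver microsomes (0.253 mg/mL) with test compound at 10 µM and probe substrates: phenacetin (CYP1A2), diclofenac (CYP2C9), S-mephenytoin (CYP2C19), dextromethorphan (CYP2D6), midazolam (CYP3A4). 10 min preincubation at 37 °C, NADPH-regenerating system added, 15 min at 37 °C. Stopped with cold acetonitrile containing tolbutamide/labetalol internal standards, centrifuged, supernatant read by LC-MS/MS; % inhibition.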

[9] = MRT in Sprague dawley rat at 3 mg/kg, po; assay type: ADME, organism-based; conditions: in vivo
Outline: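 Male-unspecified SD rats, n = 3 per group, single i.v. dose 1 mg/kg or oral 3 mg/kg. Blood drawn into heparin tubes at set times, centrifuged at 4 °C, plasma quantified by LC-MS/MS; noncompartmental parameters fitted.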

THLE-2 = test: cells; conditions: Homo sapiens, THLE-2, 72 h
[10] = target: Receptor-type tyrosine-protein kinase FLT3 (Homo sapiens) (UniProt P36888); test: Inhibition of recombinant His-tagged human FLT3 expressed in baculovirus expression system at 1 uM measured by select screen assay relative to control; outline: as §1
[11] = target: Fibroblast growth factor receptor 1 (Homo sapiens) (UniProt P11362); test: Inhibition of recombinant His-tagged human FGFR1 expressed in baculovirus expression system at 1 uM measured by select screen assay relative to control; outline: as §1
Fibroblast growth factor receptor 1 (Homo sapiens), sequence (P11362 22-822 limits assumed): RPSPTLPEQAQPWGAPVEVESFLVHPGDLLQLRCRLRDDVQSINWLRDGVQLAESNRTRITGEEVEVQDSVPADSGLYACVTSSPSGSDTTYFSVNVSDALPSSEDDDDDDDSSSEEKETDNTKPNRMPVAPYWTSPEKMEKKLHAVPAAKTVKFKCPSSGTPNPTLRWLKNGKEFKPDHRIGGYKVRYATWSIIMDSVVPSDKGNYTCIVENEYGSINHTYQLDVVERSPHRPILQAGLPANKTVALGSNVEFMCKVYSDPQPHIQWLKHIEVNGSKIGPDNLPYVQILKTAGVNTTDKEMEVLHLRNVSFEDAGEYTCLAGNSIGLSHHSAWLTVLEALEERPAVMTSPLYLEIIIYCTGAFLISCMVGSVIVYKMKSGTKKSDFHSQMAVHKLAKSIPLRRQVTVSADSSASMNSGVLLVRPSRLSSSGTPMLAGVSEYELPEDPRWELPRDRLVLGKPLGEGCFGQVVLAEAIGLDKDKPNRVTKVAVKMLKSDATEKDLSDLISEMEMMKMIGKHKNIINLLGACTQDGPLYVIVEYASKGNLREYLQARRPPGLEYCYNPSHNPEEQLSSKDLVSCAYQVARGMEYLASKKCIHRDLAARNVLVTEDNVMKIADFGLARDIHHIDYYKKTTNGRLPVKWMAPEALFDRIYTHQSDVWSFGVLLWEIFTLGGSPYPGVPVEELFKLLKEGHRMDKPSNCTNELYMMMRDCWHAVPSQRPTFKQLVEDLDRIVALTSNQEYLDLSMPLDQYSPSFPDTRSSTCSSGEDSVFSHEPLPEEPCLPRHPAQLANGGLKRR

CYP1A2 = CYP1A2 (Homo sapiens, UniProt P05177); test: Inhibition of CYP1A2 in human liver microsomes at 10 uM preincubated for 10 mins followed by addition of NADPH and measured after 15 mins by LC-MS/MS analysis; assay type: ADME; conditions: time 25 min; outline: as §4
CYP1A2, sequence (P05177 whole entry): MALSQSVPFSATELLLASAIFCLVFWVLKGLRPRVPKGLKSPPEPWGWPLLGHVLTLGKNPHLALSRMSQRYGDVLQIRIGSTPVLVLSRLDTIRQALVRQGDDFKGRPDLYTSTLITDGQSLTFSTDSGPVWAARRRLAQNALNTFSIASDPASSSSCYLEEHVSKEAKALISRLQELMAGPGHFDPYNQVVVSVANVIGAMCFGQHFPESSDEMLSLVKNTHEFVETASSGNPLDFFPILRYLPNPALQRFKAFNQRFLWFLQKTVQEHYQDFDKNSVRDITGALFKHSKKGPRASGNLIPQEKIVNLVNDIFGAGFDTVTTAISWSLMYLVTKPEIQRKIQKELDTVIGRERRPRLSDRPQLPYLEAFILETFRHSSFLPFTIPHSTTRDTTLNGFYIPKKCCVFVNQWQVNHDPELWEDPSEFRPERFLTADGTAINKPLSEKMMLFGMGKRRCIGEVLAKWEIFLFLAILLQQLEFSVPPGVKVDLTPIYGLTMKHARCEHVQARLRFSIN

KM12 [12] = test: Cell cycle arrest in human KM12 cells assessed as accumulation of cells at less G1 phase at 1000 nM measured after 48 hrs by AnnexinV-FITC/PI staining based flowcytometry method relative to control; assay type: functional
[13] = target: Serine/threonine-protein kinase mTOR (Homo sapiens) (UniProt P42345); test: Inhibition of recombinant GST-tagged human mTOR (1360 to 2549 residues) expressed in baculovirus expression system at 1 uM measured by select screen assay relative to control; outline: as §1
[14] = AUC (0 to infinity) in Sprague dawley rat at 3 mg/kg, po; assay type: ADME, organism-based; parameters: time infinity, route oral, dose 3 mg/kg; conditions: in vivo; outline: as §2
[15] = target: RAC-alpha serine/threonine-protein kinase (Homo sapiens) (UniProt P31749); test: Inhibition of recombinant His-tagged human full length AKT1 expressed in baculovirus expression system at 1 uM measured by select screen assay relative to control; outline: as §1
RAC-alpha serine/threonine-protein kinase (Homo sapiens), sequence (P31749 whole entry): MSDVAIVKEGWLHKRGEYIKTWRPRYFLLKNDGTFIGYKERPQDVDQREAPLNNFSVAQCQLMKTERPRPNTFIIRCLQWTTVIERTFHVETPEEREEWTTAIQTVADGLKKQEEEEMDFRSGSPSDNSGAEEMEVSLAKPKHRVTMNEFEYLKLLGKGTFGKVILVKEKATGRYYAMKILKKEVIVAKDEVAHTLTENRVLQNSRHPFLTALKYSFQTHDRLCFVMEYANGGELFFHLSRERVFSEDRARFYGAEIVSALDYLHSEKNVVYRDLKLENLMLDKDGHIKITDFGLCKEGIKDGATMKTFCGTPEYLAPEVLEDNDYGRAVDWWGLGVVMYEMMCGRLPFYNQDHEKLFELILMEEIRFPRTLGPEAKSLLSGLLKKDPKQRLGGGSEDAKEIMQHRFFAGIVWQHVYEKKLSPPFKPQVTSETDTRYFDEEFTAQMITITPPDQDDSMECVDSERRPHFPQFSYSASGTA

[16] = target: Serine/threonine-protein kinase B-raf (Homo sapiens) (UniProt P15056); test: Inhibition of recombinant GST-tagged human full length BRAF expressed in baculovirus expression system at 1 uM measured by select screen assay relative to control; outline: as §1
Serine/threonine-protein kinase B-raf (Homo sapiens), sequence (P15056 whole entry): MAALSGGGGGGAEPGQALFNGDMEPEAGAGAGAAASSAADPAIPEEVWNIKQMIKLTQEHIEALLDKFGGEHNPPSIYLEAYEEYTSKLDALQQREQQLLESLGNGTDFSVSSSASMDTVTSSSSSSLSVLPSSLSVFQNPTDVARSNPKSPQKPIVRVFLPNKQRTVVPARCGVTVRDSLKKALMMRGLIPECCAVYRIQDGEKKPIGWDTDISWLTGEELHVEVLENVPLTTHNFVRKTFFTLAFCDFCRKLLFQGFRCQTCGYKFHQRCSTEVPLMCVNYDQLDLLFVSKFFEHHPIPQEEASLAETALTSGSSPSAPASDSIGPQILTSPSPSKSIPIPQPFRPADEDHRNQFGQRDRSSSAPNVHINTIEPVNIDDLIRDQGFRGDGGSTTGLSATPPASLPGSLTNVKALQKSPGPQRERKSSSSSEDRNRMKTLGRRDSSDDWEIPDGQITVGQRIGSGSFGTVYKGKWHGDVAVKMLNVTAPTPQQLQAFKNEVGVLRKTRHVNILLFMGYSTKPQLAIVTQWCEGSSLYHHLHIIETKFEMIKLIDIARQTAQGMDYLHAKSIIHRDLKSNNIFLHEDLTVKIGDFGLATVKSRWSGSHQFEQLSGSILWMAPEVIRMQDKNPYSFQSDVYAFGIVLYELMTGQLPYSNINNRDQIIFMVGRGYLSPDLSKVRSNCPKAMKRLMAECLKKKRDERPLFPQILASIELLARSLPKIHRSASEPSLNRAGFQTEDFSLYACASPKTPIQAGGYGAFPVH

KM12 [17] = test: Cell cycle arrest in human KM12 cells assessed as accumulation of cells at S phase at 125 nM measured after 48 hrs by AnnexinV-FITC/PI staining based flowcytometry method relative to control; assay type: functional
CYP2D6 = CYP2D6 (Homo sapiens, UniProt P10635); test: Inhibition of CYP2D6 in human liver microsomes at 10 uM preincubated for 10 mins followed by addition of NADPH and measured after 15 mins by LC-MS/MS analysis; assay type: ADME; conditions: time 25 min; outline: as §4
CYP2D6, sequence (P10635 whole entry): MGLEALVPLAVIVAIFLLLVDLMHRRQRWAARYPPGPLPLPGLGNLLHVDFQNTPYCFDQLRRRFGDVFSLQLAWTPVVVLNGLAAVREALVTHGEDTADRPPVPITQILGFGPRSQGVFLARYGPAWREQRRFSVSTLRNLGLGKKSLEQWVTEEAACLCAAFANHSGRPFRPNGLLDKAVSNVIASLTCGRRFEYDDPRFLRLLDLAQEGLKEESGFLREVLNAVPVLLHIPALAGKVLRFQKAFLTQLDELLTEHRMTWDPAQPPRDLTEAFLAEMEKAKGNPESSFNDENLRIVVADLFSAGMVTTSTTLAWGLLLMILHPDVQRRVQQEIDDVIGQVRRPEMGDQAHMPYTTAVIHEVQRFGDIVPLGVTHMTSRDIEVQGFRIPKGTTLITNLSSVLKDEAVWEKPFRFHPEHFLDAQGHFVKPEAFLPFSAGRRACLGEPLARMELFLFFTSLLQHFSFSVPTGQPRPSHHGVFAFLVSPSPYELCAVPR

[18] = Half life in Sprague dawley rat at 1 mg/kg, iv; assay type: ADME, organism-based; conditions: in vivo; outline: as §2
KM12 [19] = test: Induction of apoptosis in human KM12 cells assessed as late apoptotic cells at 500 nM measured after 48 hrs by AnnexinV-FITC/PI staining based flowcytometry assay relative to control; assay type: functional; outline: as §3
[20] = Cmax in Sprague dawley rat at 3 mg/kg, po; assay type: ADME, organism-based; parameters: route oral, dose 3 mg/kg; conditions: in vivo; outline: as §2
KM12 [21] = test: Induction of apoptosis in human KM12 cells assessed as necrotic cells at 125 nM measured after 48 hrs by AnnexinV-FITC/PI staining based flowcytometry assay relative to control; assay type: functional; outline: as §3
KM12 [22] = test: Cell cycle arrest in human KM12 cells assessed as accumulation of cells at less G1 phase at 62.5 nM measured after 48 hrs by AnnexinV-FITC/PI staining based flowcytometry method relative to control; assay type: functional
[23] = target: Tyrosine-protein kinase BTK (Homo sapiens) (UniProt Q06187); test: Inhibition of recombinant His-tagged full length human BTK expressed in baculovirus expression system at 1 uM measured by select screen assay relative to control; outline: as §1
Tyrosine-protein kinase BTK (Homo sapiens), sequence (Q06187 whole entry): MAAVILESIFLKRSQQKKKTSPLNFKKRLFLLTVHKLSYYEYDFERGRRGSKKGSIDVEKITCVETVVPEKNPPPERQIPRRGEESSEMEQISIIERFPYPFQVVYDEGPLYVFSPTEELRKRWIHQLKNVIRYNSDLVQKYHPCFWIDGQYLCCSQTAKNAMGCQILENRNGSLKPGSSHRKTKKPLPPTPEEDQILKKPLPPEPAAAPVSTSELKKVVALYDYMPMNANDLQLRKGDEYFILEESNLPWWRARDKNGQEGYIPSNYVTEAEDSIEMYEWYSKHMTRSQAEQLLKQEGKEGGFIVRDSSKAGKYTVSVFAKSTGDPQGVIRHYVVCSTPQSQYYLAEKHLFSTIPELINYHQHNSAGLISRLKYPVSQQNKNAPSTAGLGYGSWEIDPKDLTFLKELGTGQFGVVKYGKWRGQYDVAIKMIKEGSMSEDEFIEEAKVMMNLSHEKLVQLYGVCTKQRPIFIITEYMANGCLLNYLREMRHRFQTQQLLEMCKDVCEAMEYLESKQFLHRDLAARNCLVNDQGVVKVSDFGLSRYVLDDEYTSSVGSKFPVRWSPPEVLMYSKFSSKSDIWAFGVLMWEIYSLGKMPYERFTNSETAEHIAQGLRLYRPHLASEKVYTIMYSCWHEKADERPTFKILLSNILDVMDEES

[24] = target: Mitogen-activated protein kinase 3 (Homo sapiens) (UniProt P27361); test: Inhibition of recombinant GST-tagged full length human ERK1 expressed in Escherichia coli expression system at 1 uM measured by select screen assay relative to control; outline: as §1
Mitogen-activated protein kinase 3 (Homo sapiens), sequence (P27361 whole entry): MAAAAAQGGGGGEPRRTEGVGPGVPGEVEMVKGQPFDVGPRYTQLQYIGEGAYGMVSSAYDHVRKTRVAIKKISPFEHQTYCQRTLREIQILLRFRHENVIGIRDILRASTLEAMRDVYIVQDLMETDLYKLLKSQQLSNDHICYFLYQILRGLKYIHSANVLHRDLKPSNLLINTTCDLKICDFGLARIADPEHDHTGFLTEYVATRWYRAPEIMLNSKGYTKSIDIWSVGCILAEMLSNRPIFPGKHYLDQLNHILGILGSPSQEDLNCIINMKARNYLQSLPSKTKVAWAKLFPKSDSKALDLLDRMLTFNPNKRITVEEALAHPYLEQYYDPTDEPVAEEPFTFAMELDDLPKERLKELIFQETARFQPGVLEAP

## CN1CCN(c2ccc(C(=O)Nc3n[nH]c4c3CN(Cc3cc(F)cc(F)c3)C4(C)C)cc2)CC1
KM12 [1]
  Activity: 11.5%
[2]
  inhibition: 3%
[3]
  AUC(0-t): 2700 ng·h/mL
KM12 [4]
  Activity: 9.26%
[5]
  inhibition: 7%
[6]
  AUC(0-t): 2030 ng·h/mL
[7]
  inhibition: 53%
KM12 [8]
  Activity: 36.84%
CYP3A4
  inhibition at 0.25 h, 10 µM: 6.4%
[9]
  MRT: 3.49 h
THLE-2
  IC50: > 100 µM
[10]
  inhibition: 31%
[11]
  inhibition: 60%
CYP1A2
  inhibition at 0.25 h, 10 µM: 12.9%
KM12 [12]
  Activity: 7.77%
[13]
  inhibition: 1%
[14]
  AUC(0-inf): 2890 ng·h/mL
[15]
  inhibition: 2%
[16]
  inhibition: 3%
KM12 [17]
  Activity: 21.5%
CYP2D6
  inhibition at 0.25 h, 10 µM: 0%
[18]
  half-life: 1.51 h
KM12 [19]
  Activity: 39.1%
[20]
  Cmax: 603 ng/mL
KM12 [21]
  Activity: 0.07%
KM12 [22]
  Activity: 3.63%
[23]
  inhibition: 35%
[24]
  inhibition: 0%
